Bioassay records (PubChem)
ALR inh: inhibitors of human sulfhydryl oxidase ALR; purified ALR, DTT oxidation, H2O2 HRP-luminol luminescence; inhibition, % (concentration not given with the values); 3.8% of 290,000 active; AID 485317;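 active = mean replicate inhibition above about 79%, with every replicate also reaching it, limit read from the data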
Target sequence (P55789 whole entry, looked up): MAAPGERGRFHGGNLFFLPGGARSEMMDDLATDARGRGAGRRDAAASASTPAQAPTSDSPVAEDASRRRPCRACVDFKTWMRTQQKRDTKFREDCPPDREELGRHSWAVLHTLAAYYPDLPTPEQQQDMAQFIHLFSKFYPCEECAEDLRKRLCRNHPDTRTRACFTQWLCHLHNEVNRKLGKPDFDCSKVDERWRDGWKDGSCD
Calb FLC: affects C. albicans growth with fluconazole; 0.57% of 300,000 active; C. albicans CaCi-2 (fluconazole-resistant clinical isolate) + fluconazole, Alamar Blue growth, 48 h; growth inhibition, % (no concentration beside the values); AID 1979;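 active = growth inhibition above about 58% in most replicates, limit read from the data, passing the limit was not always enough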;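 also: all wells also contain fluconazole at 8 µg/ml as a sub-toxic cotreatment; 0% = median of DMSO wells and 100% = median of geldanamycin control wells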
ATG4B inh: ATG4B (human) cysteine protease inhibition. Q9Y4P1. ATG4B cleavage of LC3-PLA2, NBD-HPC fluorescence, 1 h. inhibition, % at 8.33 µM. 0.51% of 340,000 active. AID 504462; in the data active = inhibition above about 40%
NALP1 yeast inh: blocks the NALP1 inflammasome reconstituted in yeast; S. cerevisiae NALP1/ASC/caspase-1 growth, X-gal OD620, 72 h; AID 2071; inhibition, % at 10 µM; 0.61% of 280,000 active; in the data active = inhibition mostly above about 24%, no sharp cut-off; inactive = mostly below about 32%
UCH37 inh: human UCH37 deubiquitinating enzyme inhibition; inhibition, % (no concentration beside the values); 0.33% of 330,000 active; purified proteasome/UCH37, Ub-AMC cleavage fluorescence; AID 588478; Q9Y5K5;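 active = mean inhibition over replicate wells above about 20%, limit read from the data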;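 also: 0% = compound-free wells with enzyme and 100% = wells lacking proteasome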
Target sequence (Q9Y5K5 whole entry, looked up): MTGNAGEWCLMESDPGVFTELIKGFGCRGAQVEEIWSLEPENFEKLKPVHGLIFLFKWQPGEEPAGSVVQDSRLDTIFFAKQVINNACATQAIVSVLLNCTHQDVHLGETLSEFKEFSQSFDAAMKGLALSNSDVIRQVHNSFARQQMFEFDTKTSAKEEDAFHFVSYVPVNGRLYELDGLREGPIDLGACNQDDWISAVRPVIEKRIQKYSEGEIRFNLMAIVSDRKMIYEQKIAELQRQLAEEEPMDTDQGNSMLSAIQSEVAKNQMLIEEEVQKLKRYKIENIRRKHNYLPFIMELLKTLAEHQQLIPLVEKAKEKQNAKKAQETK
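Assay system: Proteasome-bound UCH37. Buffer or medium: pH 7.4 Tris-HCl (50 mM) with ovalbumin, ATP-MgCl2, DTT. Incubation: 30 min preincubation with enzyme, 25 min cleavage at room temperature. Measured by: fluorescence, ex 355 nm, em 460 nm. Read-out basis: percent inhibition. Control set: wells without proteasome as full block, compound-free enzyme plus substrate as uninhibited.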
NALP3 yeast inh: NALP3 inhibition in yeast; Yeast reconstituted NLRP3/ASC/caspase-1, beta-gal luminescence, 24 h; inhibition, % at 10 µM; 0.39% of 330,000 active; AID 2825;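 active = inhibition of 50% or more; inactive = inhibition below 50%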;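 also: plate controls were induced DMSO wells for no effect and uninduced yeast grown without galactose for full effect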
An asterisk follows results filed as active; ? = inconclusive; / = no result given. An excerpt weighted towards active compounds, which were near 4.8% of everything screened.

SMILES | ALR inh | Calb FLC | ATG4B inh | NALP1 yeast inh | UCH37 inh | NALP3 yeast inh
Cc1cc(Cc2cc(C)c(N)cc2C)c(C)cc1N | 97.0* | -12.4 | -38.3 | 24.0 | 0.9 | 27.9
Oc1ccccc1N1CCN(c2ncccn2)CC1 | 99.0* | 1.7 | -9.8 | 22.0 | 1.7 | 47.5
CCCCC(=O)NNC(=S)NC(=O)c1ccc([N+](=O)[O-])cc1 | 54.9 | ? | -1.5 | -10.5 | 7.3 | 17.3
CC(=O)Nc1ccc(NC(=O)c2c(C)noc2C)cc1 | 1.2 | -0.2 | 0.6 | 19.1 | -2.4 | 2.8
CC(=NN(c1ccccc1)c1ccccc1)c1ccc(O)cc1 | / | / | / | / | 2.6 | /
COc1cc(OC)nc(-n2ncc(Br)c(Br)c2=O)n1 | 92.0* | / | -1.4 | 65.9 | 7.9 | /
COc1ccc(-n2cc(CN(C)CCO)c(-c3cccc(F)c3)n2)cc1 | -0.6 | -8.8 | 15.2 | 24.4* | -0.9 | 21.4
CCCCOc1ccc(C2=CSC3=NCCN23)cc1[N+](=O)[O-] | 34.0 | -10.9 | -0.8 | 11.6 | 5.1 | 5.7
Cc1ccc(SCC(=O)N(C)C2CCS(=O)(=O)C2)cc1 (configuration not stated) | -3.3 | 29.0 | 7.5 | 1.5 | 1.7 | -19.6
O=C(COc1ccc(C=NNS(=O)(=O)c2ccccc2)cc1)Nc1ccccc1 | / | / | / | / | 3.4 | /
CCCCCn1c(Br)nc2c1c(=O)n(CC(N)=O)c(=O)n2C | 92.5* | 0.5 | -5.7 | 19.1 | 4.6 | 6.3
COC(=O)CCC(=O)OC1(C)C(=O)C2=CN(C(CO)CO)C(c3ccc(OC)cc3)=CC2=C(Br)C1=O (configuration not stated) | / | 17.2 | / | 1.7 | / | 17.9
CCCOc1ccc(-c2c(C(=O)NN=Cc3ccsc3)nnn2-c2nonc2N)cc1 | / | / | / | / | 2.7 | /
Cn1cc(C(=O)c2ccc(Cl)cc2Cl)cc1C(=O)NN=C(N)COc1ccccc1 | / | / | / | / | 0.8 | /
O=C1CC(N2CCc3ccccc32)C(=O)N1c1ccc(F)cc1 (configuration not stated) | 98.9* | -1.1 | -16.9 | 13.6 | 2.9 | 6.0
CCOC(=O)CSc1ccc(C(=O)NCCN2CCOCC2)cc1[N+](=O)[O-] | 3.0 | -1.0 | -11.5 | 10.9 | 2.6 | 8.3
Cc1[nH]c2ccccc2c1C=NNC(N)=S | / | / | / | / | 10.7 | /
CCCCOc1ccc(-c2nc(=S)[nH][nH]2)cc1 | 98.8* | -3.4 | -3.4 | -9.8 | -0.3 | 21.4
FC(F)(F)c1cnc(NNC(=S)Nc2ccccc2Cl)c(Cl)c1 | 96.7* | ? | -4.5 | 27.8 | 1.8 | 7.8
CCn1c(SCC(=O)c2ccc(O)c(O)c2)nnc1-c1ccccc1OC | 98.8* | 95.9* | 0.0 | -11.5 | 5.1 | 20.6
Cc1ccc(N2C(=O)CSC2c2cccnc2)cc1F (configuration not stated) | 99.5* | -9.0 | -1.4 | 5.3 | 5.2 | -3.5
CCN(CC)c1cccc(OCC(=O)N2c3ccccc3CC2C)c1 (configuration not stated) | 98.2* | / | 8.9 | / | 3.4 | 15.7
Nc1ccc(N=Nc2ccc(N)cc2)cc1 | 98.2* | -11.0 | 4.8 | 16.8 | 17.4 | 35.0
CCOc1ccc(NC(=Nc2nc(C)cc(C)n2)NC(C)=O)cc1 | / | / | / | / | 5.1 | /
CCc1ccc(C=NNC(=O)c2nnn(-c3nonc3N)c2CN2CCOCC2)cc1 | / | / | / | / | 3.6 | /
SMILES | ALR inh | Calb FLC | ATG4B inh | NALP1 yeast inh | UCH37 inh | NALP3 yeast inh
COc1ccc(C2Nc3cccc4cccc(c34)N2)cc1 | -21.8 | 23.2 | 6.7 | 5.2 | -9.3 | 14.1
Nn1c(Nc2ccccc2)nc2sc3c(c2c1=O)CCCC3 | 81.5* | 35.5 | -6.0 | 2.8 | 4.2 | 7.6
Cc1ccc(S(=O)(=O)NCC(=O)NN=Cc2ccc(Cl)cc2)cc1 | / | / | / | / | 2.9 | /
CCCc1cc(=O)[nH]c(SCC(=O)c2ccc3c(c2)NC(=O)CO3)n1 | 97.0* | -5.5 | 5.8 | 15.8 | -0.5 | -10.5
COc1cc2c(cc1O)C(Cc1ccc(O)cc1)[N+](C)([O-])CC2 (configuration not stated) | 25.6 | -4.0 | -11.3 | / | 4.3 | 15.9
Cc1noc(NS(=O)(=O)c2ccc(NC(=O)CSc3ncccn3)cc2)c1C | 98.1* | 0.6 | -10.4 | 27.0 | 3.9 | -2.8
O=C(NCc1ccccc1Cl)C1CCCN(S(=O)(=O)c2cnc[nH]2)C1 (configuration not stated) | 93.6* | -4.8 | -6.3 | 7.6 | 3.7 | 4.5
Cc1ccc(C=NNC(=O)COc2ccccc2-c2ccccc2)cc1 | / | / | / | / | 0.1 | /
CSCC[C@@H](C(=O)O)N1Cc2ccccc2C1=O | -1.8 | -1.6 | 3.1 | 38.8* | 4.7 | 14.5
CCOC(=O)c1c(NC(=O)C2C3C=CC(C3)C2C(=O)O)sc2c1CCC(C)C2 (configuration not stated) | 95.3* | 9.8 | 7.4 | 16.6 | -4.1 | 16.8
COc1cc(/C=N/NC(=O)CNC(=O)c2cccs2)ccc1O | / | 3.6 | 0.2 | -13.1 | / | -23.1
COc1cc(/C=C(/C#N)c2ccccc2)ccc1Oc1ccc([N+](=O)[O-])cn1 | -6.5 | ? | 5.8 | 24.0 | 4.7 | 8.8
O=C(COC(=O)/C=C/c1cccs1)Nc1nc(-c2ccccc2)cs1 | -8.5 | 9.2 | 6.0 | 63.1* | 5.7 | -0.2
N#Cc1c(NC(=O)C2CC(c3ccccc3O)=NO2)sc2c1CCC2 (configuration not stated) | / | 3.8 | 3.0 | 21.8 | 2.2 | 1.0
O=C(COC(=O)Cc1c(Cl)cccc1Cl)Nc1ccccc1-c1ccccc1 | -5.9 | -0.6 | 9.7 | 41.0 | 5.4 | 7.8
CCNC(=S)Nc1ccc(N2CCCCC2)cc1 | 98.6* | 1.0 | 4.5 | 13.1 | 1.5 | 0.1
Cc1nnc(SCC(=O)c2ccc(S(=O)(=O)N3CCOCC3)cc2)n1-c1ccccc1 | 93.7* | -1.1 | -14.5 | -1.3 | 2.4 | 8.2
COc1ccc(CN=Cc2c(O)[nH]c3ccccc23)cc1 | 99.3* | 31.3 | -0.4 | -13.4 | 8.2 | 7.9
O=C(NC(=S)NNC(=O)c1ccco1)c1ccc(Br)cc1 | 99.0* | 54.1 | 0.3 | -2.3 | -6.8 | 24.1
O=C(c1cccc(S(=O)(=O)N2CCCC2)c1)N1CCOCC1 | 6.1 | / | -10.4 | / | 1.2 | 5.6
O=C(NN=Cc1ccc([N+](=O)[O-])cc1)c1cnccn1 | / | / | / | / | 10.9 | /
O=C(Cc1ccccc1)NN=Cc1cc2c(cc1Cl)OCO2 | / | / | / | / | -8.1 | /
COCCN(CCOC)S(=O)(=O)c1ccc(C(=O)Nc2nc(C)c(C(C)=O)s2)cc1 | 99.7* | 37.9 | -0.3 | 9.1 | 9.5 | 18.7
CC1=C/C(=N\NC(=S)NCCc2ccccc2)CC(C)(C)C1 | 0.3 | 96.0* | 0.6 | -8.4 | / | 38.3
COC(=O)c1[nH]c2ccc(Cl)cc2c1NC(=O)Oc1ccccc1 | 99.5* | -10.8 | -12.8 | -0.3 | -71.2 | 6.8
CCOc1ccc(C=NNC(=O)C(OC)c2ccccc2)cc1 (configuration not stated) | / | / | / | / | 5.9 | /
O=C(NN=Cc1cc(Br)c(O)c(Br)c1)C1CC1 | / | / | / | / | -12.8 | /
COc1ccccc1C(=O)NC(C)C(c1cccs1)N1CCOCC1 (configuration not stated) | -4.0 | 5.2 | 10.0 | -8.9 | 1.8 | -2.6
CCN(CCCNC(=O)CCn1c(=O)[nH]c2ccccc2c1=O)c1ccccc1 | 97.8* | -1.9 | -17.1 | -6.3 | 4.9 | 9.5
CCCCCC1CCC(c2n[nH]c(=S)n2C)CC1 (configuration not stated) | -2.1 | 99.5* | -5.0 | 12.7 | 4.2 | 45.1
